Key:
L1210 = assay: Concentration required to inhibit 50% of murine leukemia L1210 cell growth was measured(in vitro) using MTT assay.; type: functional, cell-based, Mus musculus
Summary of the method: (§1)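 Cells seeded at 2 × 10³/well, cultured with or without test nucleoside for 72 h, then 4 h further with MTT. Formazan dissolved in DMSO, OD read at 540 nm. % inhibition = [1 − OD sample/OD control] × 100; IC50 taken as concentration giving 50% growth inhibition. S-180 cytotoxicity run by the same method.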

Sarcoma-180 [1] = assay: Cytotoxicity against sarcoma -180 cells was measured by […].; type: functional, cell-based; conditions: Mus musculus; summary of the method: as §1
Sarcoma-180 [2] = assay: Phosphorylation by uridine/cytidine kinase(UCK) from mouse sarcoma -180 ascites cells was measured.; type: functional
Summary of the method: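 UCK partially purified from mouse Sarcoma-180 ascites cells (ammonium sulfate 30–50%, Sephacryl S-200, hydroxyapatite, DEAE-Sepharose). Reaction: 50 mM Tris-HCl pH 8.0, 10 mM ATP, 10 mM NaF, 5 mM MgCl2, 1 mg/mL BSA, 0.6 mM nucleoside, 37 °C, 15 min (Cyd, Urd) or 60 min (others), stopped by boiling. Tritiated nucleosides: 5'-monophosphate on PEI-cellulose TLC counted; unlabeled: substrate consumption by C18 HPLC at 270 nm. Duplicate means.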

KB [3] = assay: Concentration required to inhibit 50% of human epidermoid KB cell growth was measured(in vitro) using MTT assay.; type: functional, cell-based; summary of the method: as §1
KB [4] = assay: The concentration required to inhibit 50% of human epidermoid KB cell growth was measured(in vitro) using MTT assay.; type: functional, cell-based; summary of the method: as §1

`CC[C@@]1(O)[C@@H](CO)O[C@@H](n2ccc(N)nc2=O)[C@@H]1O` was tested, and the IC50 (L1210; Mus musculus, L1210) was 269 µM, the IC50 (Sarcoma-180 [1]) was > 30 µM and the Phosphorylating activity (Sarcoma-180 [2]) was 0 pmol/min/assay. For the same molecule, the IC50 (KB [3]; Homo sapiens, KB) was 258 µM.
For `C#CC[C@@]1(O)[C@@H](CO)O[C@@H](n2ccc(N)nc2=O)[C@@H]1O`, the IC50 (L1210; Mus musculus, L1210) was > 350 µM and the IC50 (KB [3]; Homo sapiens, KB) was > 350 µM.
For `C#C[C@@]1(O)[C@H](O)[C@@H](CO)O[C@H]1n1ccc(N)nc1=O` [2'-ETHYNYL-D-CYTIDINE], the IC50 (L1210; Mus musculus, L1210) was > 350 µM and the IC50 (KB [3]; Homo sapiens, KB) was > 350 µM.
`C#C[C@H]1[C@@H](O)[C@H](n2ccc(=O)[nH]c2=O)O[C@@H]1CO` was tested, and the IC50 (L1210; Mus musculus, L1210) was > 350 µM and the IC50 (KB [3]; Homo sapiens, KB) was > 350 µM.
In the case of `C#C[C@]1(O)[C@H](O)[C@@H](CO)O[C@H]1n1ccc(N)nc1=O`, the IC50 (L1210; Mus musculus, L1210) is reported as > 350 µM and the IC50 (KB [3]; Homo sapiens, KB) is reported as > 350 µM.
`CCC[C@@]1(O)[C@@H](CO)O[C@@H](n2ccc(=O)[nH]c2=O)[C@@H]1O` was tested, and the IC50 (L1210; Mus musculus, L1210) was > 350 µM and the IC50 (KB [3]; Homo sapiens, KB) was > 350 µM.
In the case of `O=c1ccn([C@@H]2O[C@H](CO)[C@](O)(C3CC3)[C@H]2O)c(=O)[nH]1`, the IC50 (L1210; Mus musculus, L1210) is reported as > 350 µM and the IC50 (KB [3]; Homo sapiens, KB) is reported as > 350 µM.
For `CCC#C[C@@]1(O)[C@@H](CO)O[C@@H](n2ccc(N)nc2=O)[C@@H]1O`, the IC50 (L1210; Mus musculus, L1210) was 129 µM, the IC50 (Sarcoma-180 [1]) was > 30 µM and the Phosphorylating activity (Sarcoma-180 [2]) was 0 pmol/min/assay. For the same molecule, the IC50 (KB [3]; Homo sapiens, KB) was 108 µM.
In the case of `CC#C[C@@]1(O)[C@@H](CO)O[C@@H](n2ccc(=O)[nH]c2=O)[C@@H]1O`, the IC50 (L1210; Mus musculus, L1210) is reported as 354 µM and the IC50 (KB [3]; Homo sapiens, KB) is reported as 70.8 µM.
`C#CC[C@@]1(O)[C@@H](CO)O[C@@H](n2ccc(=O)[nH]c2=O)[C@@H]1O` was tested, and the IC50 (KB [4]) was > 350 µM and the IC50 (L1210; Mus musculus, L1210) was > 350 µM.
For `C=C[C@@]1(O)[C@@H](CO)O[C@@H](n2ccc(=O)[nH]c2=O)[C@@H]1O`, the IC50 (L1210; Mus musculus, L1210) was 148 µM, the IC50 (Sarcoma-180 [1]) was > 30 µM and the Phosphorylating activity (Sarcoma-180 [2]) was 9.3 pmol/min/assay. It also gave an IC50 (KB [3]; Homo sapiens, KB) of 51.8 µM.
`C#C[C@]1(O)[C@@H](CO)O[C@@H](n2ccc(N)nc2=O)[C@@H]1O` was tested, and the IC50 (L1210; l1210) was > 350 µM and the IC50 (KB [3]; kb) was > 350 µM.
With `C=C[C@@]1(O)[C@@H](CO)O[C@@H](n2ccc(N)nc2=O)[C@@H]1O` the IC50 (L1210; Mus musculus, L1210) was 60.8 µM, the IC50 (Sarcoma-180 [1]) was > 30 µM and the Phosphorylating activity (Sarcoma-180 [2]) was 0 pmol/min/assay. It also gave an IC50 (KB [3]; Homo sapiens, KB) of 74.3 µM.
For `C#C[C@@H]1[C@@H](O)[C@H](n2ccc(=O)[nH]c2=O)O[C@@H]1CO`, the IC50 (L1210; Mus musculus, L1210) was > 350 µM and the IC50 (KB [3]; Homo sapiens, KB) was > 350 µM.
`C#CC[C@]1(O)[C@@H](CO)O[C@@H](n2ccc(N)nc2=O)[C@@H]1O` was tested, and the IC50 (L1210; Mus musculus, L1210) was > 350 µM and the IC50 (KB [3]; Homo sapiens, KB) was > 350 µM.
With `C#C[C@]1(O)[C@@H](CO)O[C@@H](n2ccc(=O)[nH]c2=O)[C@@H]1O` the IC50 (L1210; l1210) was > 350 µM, the IC50 (Sarcoma-180 [1]) was 0.013 µM and the Phosphorylating activity (Sarcoma-180 [2]) was 141 pmol/min/assay. For the same molecule, the IC50 (KB [3]; kb) was > 350 µM.
`CCC#C[C@@]1(O)[C@@H](CO)O[C@@H](n2ccc(=O)[nH]c2=O)[C@@H]1O` gave an IC50 (L1210; Mus musculus, L1210) of 338 µM and an IC50 (KB [3]; Homo sapiens, KB) of 226 µM.
`C#CC[C@]1(O)[C@@H](CO)O[C@@H](n2ccc(=O)[nH]c2=O)[C@@H]1O` was tested, and the IC50 (L1210; Mus musculus, L1210) was > 350 µM and the IC50 (KB [3]; Homo sapiens, KB) was > 350 µM.
`O=c1ccn([C@@H]2O[C@H](CO)[C@@H](O)[C@H]2O)c(=O)[nH]1` [URIDINE] gave a Phosphorylating activity (Sarcoma-180 [2]) of 755 pmol/min/assay.
In the case of `CC#C[C@@]1(O)[C@@H](CO)O[C@@H](n2ccc(N)nc2=O)[C@@H]1O`, the IC50 (L1210; Mus musculus, L1210) is reported as 24.5 µM, the IC50 (Sarcoma-180 [1]) is reported as 13.9 µM and the Phosphorylating activity (Sarcoma-180 [2]) is reported as 160 pmol/min/assay. For the same molecule, the IC50 (KB [3]; Homo sapiens, KB) was 14.6 µM.
With `Nc1ccn([C@@H]2O[C@H](CO)[C@](O)(C3CC3)[C@H]2O)c(=O)n1` the IC50 (L1210; Mus musculus, L1210) was > 350 µM and the IC50 (KB [3]; Homo sapiens, KB) was > 350 µM.
With `C#C[C@@H]1[C@@H](O)[C@H](n2ccc(N)nc2=O)O[C@@H]1CO` the IC50 (L1210; Mus musculus, L1210) was > 350 µM, the IC50 (Sarcoma-180 [1]) was > 30 µM and the Phosphorylating activity (Sarcoma-180 [2]) was 6.9 pmol/min/assay. For the same molecule, the IC50 (KB [3]; Homo sapiens, KB) was > 350 µM.
`Nc1ccn([C@@H]2O[C@H](CO)[C@@H](O)[C@H]2O)c(=O)n1` [CYTIDINE] gave a Phosphorylating activity (Sarcoma-180 [2]) of 812 pmol/min/assay.

From ChEMBL document CHEMBL1131043, “Nucleosides and nucleotides. 175. Structural requirements of the sugar moiety for the antitumor activities of new nucleoside antimetabolites, 1-(3-C-ethynyl-beta-D-ribo-pentofuranosyl)cytosine and -uracil1” (J Med Chem, 1998)
